Laboratory results reported in ChEMBL document CHEMBL1127395, “Synthesis and antimicrobial activity of novel 3-[(aminopyrimidiniumyl)thio]methyl cephalosporins” (1994).
Converted amounts (≈) assume the structure as drawn.

Legend:
Citrobacter freundii = assay: In vitro minimum inhibitory concentration for Citrobacter freundii (ATCC-8090) by agar dilution method; assay type: functional; details: Citrobacter freundii; read-out: MIC
In short: (§1)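 Two-fold serial dilutions of each compound dispersed in Mueller-Hinton agar; plates spot-inoculated with 2 μL of standard test strain at 10^7 CFU/mL, incubated 37 °C for 20 h; MIC read as lowest concentration inhibiting growth.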

Enterobacter cloacae = assay: In vitro minimum inhibitory concentration for Enterobacter cloacae (ATCC-27508) by agar dilution method; assay type: functional; details: Enterobacter cloacae; read-out: MIC; in short: as §1
Klebsiella aerogenes = assay: In vitro minimum inhibitory concentration for Enterobacter aerogenes (ATCC-29751) by agar dilution method; assay type: functional; details: Klebsiella aerogenes; read-out: MIC; in short: as §1
Klebsiella pneumoniae = assay: In vitro minimum inhibitory concentration for Klebsiella pneumoniae (ATCC-10031) by agar dilution method; assay type: functional; details: Klebsiella pneumoniae; read-out: MIC
Pseudomonas aeruginosa [1] = assay: In vitro minimum inhibitory concentration for Pseudomonas aeruginosa (ATCC-27853) by agar dilution method; assay type: functional; details: Pseudomonas aeruginosa; read-out: MIC; in short: as §1
Proteus vulgaris = assay: In vitro minimum inhibitory concentration for Proteus vulgaris (ATCC-6059) by agar dilution method; assay type: functional; details: Proteus vulgaris; read-out: MIC; in short: as §1
Salmonella typhimurium = assay: In vitro minimum inhibitory concentration for Salmonella Typhimurium (ATCC-14028) by agar dilution method; assay type: functional, Salmonella enterica subsp. enterica serovar Typhimurium; details: Salmonella enterica; read-out: MIC; in short: as §1
Serratia marcescens = assay: In vitro minimum inhibitory concentration for Serratia marcescens (ATCC-27117) by agar dilution method; assay type: functional; details: Serratia marcescens; read-out: MIC; in short: as §1
[2] = system: Staphylococcus epidermidis; assay: In vitro minimum inhibitory concentration for Staphylococcus epidermidis (ATCC-12228) by agar dilution method; assay type: functional; details: Staphylococcus epidermidis; read-out: MIC; in short: as §1
Staphylococcus aureus [3] = assay: In vitro minimum inhibitory concentration for Staphylococcus aureus (ATCC 6538p) by agar dilution method; assay type: functional; details: Staphylococcus aureus, ATCC 6538p; read-out: MIC; in short: as §1
Escherichia coli = assay: In vitro minimum inhibitory concentration for Escherichia coli (ATCC-10536) by agar dilution method; assay type: functional; details: Escherichia coli; read-out: MIC; in short: as §1
Pseudomonas aeruginosa [4] = assay: In vitro minimum inhibitory concentration for Pseudomonas aeruginosa (ATCC 10145) by agar dilution method; assay type: functional; in short: as §1
Staphylococcus aureus [5] = assay: In vitro minimum inhibitory concentration for Staphylococcus aureus (ATCC 6538p) by agar dilution method

Compound | MIC (Citrobacter freundii) | MIC (Enterobacter cloacae) | MIC (Klebsiella aerogenes) | MIC (Klebsiella pneumoniae) | MIC (Pseudomonas aeruginosa [1]) | MIC (Proteus vulgaris) | MIC (Salmonella typhimurium) | MIC (Serratia marcescens) | MIC [2] | MIC (Staphylococcus aureus [3]) | MIC (Escherichia coli) | MIC (Pseudomonas aeruginosa [4]) | MIC (Staphylococcus aureus [5])
Cc1ccc(-[n+]2c(N)cc(N)nc2SCC2=C(C(=O)[O-])N3C(=O)C(NC(=O)/C(=N\OC(C)(C)C(=O)O)c4cnc(N)s4)C3SC2)c(C)c1 (stereo not given) | 2 µg/mL (≈ 2.8 µM) | 0.13 µg/mL (≈ 0.182 µM) | 2 µg/mL (≈ 2.8 µM) | 0.13 µg/mL (≈ 0.182 µM) | 2 µg/mL (≈ 2.8 µM) | 0.25 µg/mL (≈ 0.35 µM) | 2 µg/mL (≈ 2.8 µM) | 2 µg/mL (≈ 2.8 µM) | 2 µg/mL (≈ 2.8 µM) | 4 µg/mL (≈ 5.6 µM) | 0.5 µg/mL (≈ 0.7 µM) | 8 µg/mL (≈ 11.2 µM) | 
Cc1cccc(C)c1-[n+]1c(N)cc(N)nc1SCC1=C(C(=O)[O-])N2C(=O)C(NC(=O)/C(=N\OC(C)(C)C(=O)O)c3cnc(N)s3)C2SC1 (stereo not given) | 1 µg/mL (≈ 1.4 µM) | 0.25 µg/mL (≈ 0.35 µM) | 2 µg/mL (≈ 2.8 µM) | 0.25 µg/mL (≈ 0.35 µM) | 4 µg/mL (≈ 5.6 µM) | 0.5 µg/mL (≈ 0.7 µM) | 2 µg/mL (≈ 2.8 µM) | 2 µg/mL (≈ 2.8 µM) | 2 µg/mL (≈ 2.8 µM) | 4 µg/mL (≈ 5.6 µM) | 0.5 µg/mL (≈ 0.7 µM) | 8 µg/mL (≈ 11.2 µM) | 
CC(C)(O/N=C(\C(=O)NC1C(=O)N2C(C(=O)O)=C(CSc3nccc(N)n3)CSC12)c1cnc(N)s1)C(=O)O (stereo not given) | 1 µg/mL (≈ 1.68 µM) | 0.5 µg/mL (≈ 0.841 µM) | 8 µg/mL (≈ 13.5 µM) | 0.5 µg/mL (≈ 0.841 µM) | 8 µg/mL (≈ 13.5 µM) | 0.063 µg/mL (≈ 0.106 µM) | 1 µg/mL (≈ 1.68 µM) | 1 µg/mL (≈ 1.68 µM) | 16 µg/mL (≈ 26.9 µM) | 32 µg/mL (≈ 53.8 µM) | 1 µg/mL (≈ 1.68 µM) | 16 µg/mL (≈ 26.9 µM) | 
COc1cc(N)nc(SCC2=C(C(=O)[O-])N3C(=O)C(NC(=O)/C(=N\OC(C)(C)C(=O)O)c4cnc(N)s4)C3SC2)[n+]1C (stereo not given) | 0.13 µg/mL (≈ 0.204 µM) | 0.02 µg/mL (≈ 0.0313 µM) | 4 µg/mL (≈ 6.26 µM) | 0.06 µg/mL (≈ 0.0939 µM) | 2 µg/mL (≈ 3.13 µM) | 0.13 µg/mL (≈ 0.204 µM) | 0.25 µg/mL (≈ 0.391 µM) | 0.25 µg/mL (≈ 0.391 µM) | 1 µg/mL (≈ 1.57 µM) | 4 µg/mL (≈ 6.26 µM) | 0.06 µg/mL (≈ 0.0939 µM) | 4 µg/mL (≈ 6.26 µM) | 
CCCC[n+]1c(N)cc(N)nc1SCC1=C(C(=O)[O-])N2C(=O)C(NC(=O)/C(=N\OC(C)(C)C(=O)O)c3cnc(N)s3)C2SC1 (stereo not given) | 0.13 µg/mL (≈ 0.195 µM) | 0.03 µg/mL (≈ 0.0451 µM) | 1 µg/mL (≈ 1.5 µM) | 0.06 µg/mL (≈ 0.0901 µM) | 4 µg/mL (≈ 6.01 µM) | 0.25 µg/mL (≈ 0.375 µM) | 0.5 µg/mL (≈ 0.751 µM) | 0.5 µg/mL (≈ 0.751 µM) | 1 µg/mL (≈ 1.5 µM) | 2 µg/mL (≈ 3 µM) | 0.13 µg/mL (≈ 0.195 µM) | 4 µg/mL (≈ 6.01 µM) | 
CCC[n+]1c(N)cc(N)nc1SCC1=C(C(=O)[O-])N2C(=O)C(NC(=O)/C(=N\OC(C)(C)C(=O)O)c3cnc(N)s3)C2SC1 (stereo not given) | 0.25 µg/mL (≈ 0.384 µM) | 0.03 µg/mL (≈ 0.046 µM) | 2 µg/mL (≈ 3.07 µM) | 0.13 µg/mL (≈ 0.199 µM) | 2 µg/mL (≈ 3.07 µM) | 0.06 µg/mL (≈ 0.0921 µM) | 0.25 µg/mL (≈ 0.384 µM) | 0.25 µg/mL (≈ 0.384 µM) | 2 µg/mL (≈ 3.07 µM) |  | 0.13 µg/mL (≈ 0.199 µM) | 4 µg/mL (≈ 6.14 µM) | 2 µg/mL (≈ 3.07 µM)
C[n+]1ccc(N)nc1SCC1=C(C(=O)[O-])N2C(=O)C(NC(=O)/C(=N\OC(C)(C)C(=O)O)c3cnc(N)s3)C2SC1 (stereo not given) | 0.03 µg/mL (≈ 0.0493 µM) | < 0.008 µg/mL | 1 µg/mL (≈ 1.64 µM) | 0.03 µg/mL (≈ 0.0493 µM) | 1 µg/mL (≈ 1.64 µM) | 0.06 µg/mL (≈ 0.0986 µM) | 0.13 µg/mL (≈ 0.214 µM) | 0.06 µg/mL (≈ 0.0986 µM) | 2 µg/mL (≈ 3.29 µM) | 4 µg/mL (≈ 6.57 µM) | 0.03 µg/mL (≈ 0.0493 µM) | 2 µg/mL (≈ 3.29 µM) | 
CC(C)(O/N=C(\C(=O)NC1C(=O)N2C(C(=O)O)=C(CSc3ncccn3)CSC12)c1cnc(N)s1)C(=O)O (stereo not given) | 1 µg/mL (≈ 1.73 µM) | 0.5 µg/mL (≈ 0.863 µM) | 16 µg/mL (≈ 27.6 µM) | 0.5 µg/mL (≈ 0.863 µM) | 16 µg/mL (≈ 27.6 µM) | 0.063 µg/mL (≈ 0.109 µM) | 2 µg/mL (≈ 3.45 µM) | 2 µg/mL (≈ 3.45 µM) | 8 µg/mL (≈ 13.8 µM) | 16 µg/mL (≈ 27.6 µM) | 1 µg/mL (≈ 1.73 µM) | 32 µg/mL (≈ 55.2 µM) | 
CC(C)(O/N=C(\C(=O)NC1C(=O)N2C(C(=O)[O-])=C(CSc3nc(N)cc(N)[n+]3C3CC3)CSC12)c1cnc(N)s1)C(=O)O (stereo not given) | 0.13 µg/mL (≈ 0.2 µM) | 0.03 µg/mL (≈ 0.0462 µM) | 2 µg/mL (≈ 3.08 µM) | 0.06 µg/mL (≈ 0.0923 µM) | 2 µg/mL (≈ 3.08 µM) | 0.13 µg/mL (≈ 0.2 µM) | 0.5 µg/mL (≈ 0.77 µM) | 0.25 µg/mL (≈ 0.385 µM) | 2 µg/mL (≈ 3.08 µM) | 4 µg/mL (≈ 6.16 µM) | 0.13 µg/mL (≈ 0.2 µM) | 4 µg/mL (≈ 6.16 µM) | 
CC(C)(O/N=C(\C(=O)NC1C(=O)N2C(C(=O)[O-])=C(CSc3nc(N)c4c([n+]3N)CCCC4)CSC12)c1cnc(N)s1)C(=O)O (stereo not given) | 0.06 µg/mL (≈ 0.0904 µM) | 0.02 µg/mL (≈ 0.0301 µM) | 0.5 µg/mL (≈ 0.753 µM) | 0.06 µg/mL (≈ 0.0904 µM) | 2 µg/mL (≈ 3.01 µM) | 0.06 µg/mL (≈ 0.0904 µM) | 0.13 µg/mL (≈ 0.196 µM) | 0.25 µg/mL (≈ 0.377 µM) | 2 µg/mL (≈ 3.01 µM) | 4 µg/mL (≈ 6.03 µM) | 0.06 µg/mL (≈ 0.0904 µM) | 4 µg/mL (≈ 6.03 µM) | 
